{"data": "Published values collected from several papers", "TYK2 JH1": "Non-receptor tyrosine-protein kinase TYK2, JH1 (TYK2, Homo sapiens, UniProt P29597)", "TYK2 JH2": "Non-receptor tyrosine-protein kinase TYK2, JH2 (TYK2, Homo sapiens, UniProt P29597)", "TYK2": "Non-receptor tyrosine-protein kinase TYK2 (TYK2, Homo sapiens, UniProt P29597)", "note": "Protocols differ between the studies behind these lines."}
{"SMILES": "CC(=O)N1CCC(c2ccc(C(=O)NC3=NCCN3)cc2C(F)(F)F)CC1", "target": "TYK2 JH1", "test": "cell-free assay, competition with immobilised ligand", "conditions": "1 µM", "quantity": "remaining binding", "result": "100%"}
{"SMILES": "Nc1ncnc2occ(-c3ccc(NC(=O)Nc4cc(C(F)(F)F)ccc4F)cc3)c12", "target": "TYK2 JH2", "test": "cell-free assay, inhibitor", "conditions": "20 µM", "quantity": "remaining signal", "result": "100%"}
{"SMILES": "COCCOc1nc(-c2ccc(Cl)nc2)nc2c1CN(C(=O)c1ncn3ccccc13)CC2", "target": "TYK2 JH2", "test": "cell-free assay, competition with immobilised ligand", "conditions": "0.1 µM", "quantity": "remaining binding", "result": "100%"}
{"SMILES": "O=C(CSc1nc2nccnc2c(=O)n1CCc1ccccc1)Nc1nccs1", "target": "TYK2", "test": "enzyme activity, inhibitor", "conditions": "10 µM", "quantity": "inhibition", "result": "5%"}
{"SMILES": "O=C(Nc1cnn(-c2csc(C(=O)NC3COC3)c2)c1)Nc1ccccc1Cl", "target": "TYK2", "test": "enzyme activity, inhibitor", "conditions": "5 µM", "quantity": "remaining activity", "result": "95.9%"}
{"SMILES": "CN1CC(Oc2cnc(C#N)cc2-c2ccn3nc(NC(=O)C4CC4)cc3c2)C1", "target": "TYK2", "test": "enzyme activity, inhibitor", "conditions": "1 µM", "quantity": "inhibition", "result": "-10%"}
{"SMILES": "CCC(=N\\O)/C(C)=C/c1ccc(F)cc1", "target": "TYK2 JH1", "test": "cell-free assay, competition with immobilised ligand", "conditions": "1 µM", "quantity": "remaining binding", "result": "72%"}
{"SMILES": "CC/C(=N\\NC(=O)NCc1cccc(O)c1)c1ccc(O)c(C)c1O", "target": "TYK2", "test": "enzyme activity, inhibitor", "conditions": "0.1 µM", "quantity": "inhibition", "result": "7.2%"}
{"SMILES": "Cc1nccc(COC(=O)N2C[C@@H]3[C@@H](CNC(=O)c4ccc5[nH]nnc5c4)[C@@H]3C2)n1", "target": "TYK2 JH1", "test": "cell-free assay, competition with immobilised ligand", "conditions": "1 µM", "quantity": "remaining binding", "result": "82%"}
{"SMILES": "CN(c1nccc(-c2cnn3ncccc23)n1)C1CC1", "target": "TYK2 JH1", "test": "cell-free assay", "conditions": "1 µM", "quantity": "remaining signal", "result": "100%"}
{"SMILES": "COc1cc2ncnc(Nc3ccc(Oc4ccccc4)cc3C)c2cc1OC", "target": "TYK2", "test": "enzyme activity, inhibitor", "conditions": "1 µM", "quantity": "inhibition", "result": "7%"}
{"SMILES": "Cc1cnc(NC2CCOCC2)nc1-n1cnc(C(=O)NC(CN)c2cc(F)cc(Cl)c2)c1 (stereo not shown)", "target": "TYK2", "test": "enzyme activity, inhibitor, radiometric", "conditions": "1 µM", "quantity": "remaining activity", "result": "96%"}
{"SMILES": "CCN(CC)CCNC(=O)c1c(C)[nH]c(/C=C2\\C(=O)Nc3ccc(F)cc32)c1C", "target": "TYK2", "test": "cell-free assay", "conditions": "0.5 µM", "quantity": "remaining signal", "result": "52.6%"}
{"SMILES": "CC(=O)Nc1c(C(C)=O)c(=O)n(C)c2nc(-c3ccc(Cl)cc3Cl)c(-c3ccc(Cl)cc3)cc12", "target": "TYK2 JH1", "test": "cell-free assay, competition with immobilised ligand", "conditions": "1 µM", "quantity": "remaining binding", "result": "100%"}
{"SMILES": "c1cnn2ncc(-c3ccnc(N4CCC45COC5)n3)c2c1", "target": "TYK2 JH1", "test": "cell-free assay", "conditions": "1 µM", "quantity": "remaining signal", "result": "64%"}
{"SMILES": "CN([C@@H]1CCc2c(CC(=O)O)c3ccccc3n2C1)S(=O)(=O)c1ccc(F)cc1", "target": "TYK2 JH1", "test": "cell-free assay, competition with immobilised ligand", "conditions": "1 µM", "quantity": "remaining binding", "result": "100%"}
{"SMILES": "Nc1nc(Nc2ccc(S(N)(=O)=O)cc2)nn1C(=O)c1c(F)cccc1F", "target": "TYK2", "test": "cell-free assay", "conditions": "0.5 µM", "quantity": "remaining signal", "result": "0.878%"}
{"SMILES": "CC(C)(C)c1nc(-c2cccc(NS(=O)(=O)c3c(F)cccc3F)c2F)c(-c2ccnc(N)n2)s1", "target": "TYK2", "test": "enzyme activity, inhibitor, radiometric", "conditions": "1 µM", "quantity": "remaining activity", "result": "96%"}
{"SMILES": "O=C1Nc2ccc(Cl)cc2C1=Cc1cc(Cl)c(O)c(Cl)c1", "target": "TYK2", "test": "cell-free assay", "conditions": "0.5 µM", "quantity": "remaining signal", "result": "26.9%"}
{"SMILES": "COc1cc2nccc(Oc3ccc(NC(=O)c4c5n(n(-c6ccc(F)cc6)c4=O)CCCC5)cc3)c2cc1OC", "target": "TYK2", "test": "enzyme activity, inhibitor", "conditions": "0.1 µM", "quantity": "inhibition", "result": "-28%"}
{"SMILES": "Oc1cccc(-c2nc(N3CCOCC3)c3oc4ncccc4c3n2)c1", "target": "TYK2", "test": "cell-free assay", "conditions": "0.5 µM", "quantity": "remaining signal", "result": "73.6%"}
{"SMILES": "CS(=O)(=O)NCC[C@H](NC(=O)c1cncc2c1cnn2-c1ccc(F)cc1)c1ccnc(S(C)(=O)=O)c1", "target": "TYK2 JH1", "test": "cell-free assay, competition with immobilised ligand", "conditions": "1 µM", "quantity": "remaining binding", "result": "100%"}
